Series [1] can be described thus: Selectivity index, ratio of MCC for HEL cells to EC50 for acyclovir-resistant TK-defecient Herpes simplex virus 1 KOS infected in HEL cells. It is filed as toxicity, cell-based. Conditions: human, read-out: Selectivity Index. Put shortly:
(§1)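 SI is MCC divided by EC50. […] MCC was measured in parallel on HEL cells seeded at 5 x 10^3 cells/well, as the lowest concentration causing microscopically visible alteration of cell morphology. The top concentration tested was 100 µM.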

In series [2] the test system is Human alphaherpesvirus 1. The experiment in a line: Antiviral activity against Herpes simplex virus 1 KOS infected in human HEL cells assessed as inhibition of virus-induced cytopathic effect after 3 days by microscopic method. Conditions: Human alphaherpesvirus 1, KOS, 72 h. Type of series: functional, organism-based. For orientation: Protection from cytopathic effect is a common read-out in antiviral testing.

Another series has as its system Vaccinia virus. In words: Antiviral activity against Vaccinia virus infected in human HEL cells assessed as inhibition of virus-induced cytopathic effect after 3 days by microscopic method. It is filed as functional, organism-based. Conditions: Orthopoxvirus vaccinia, 72 h.
A further series has as its system Human adenovirus 2. The experiment in a line: Antiviral activity against Human adenovirus 2 infected in human HEL cells assessed as inhibition of virus-induced cytopathic effect after 3 days by microscopic method. Type of series: functional, organism-based. Conditions: Human mastadenovirus C, 72 h. Summed up: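 HEL cells were infected with adenovirus 2 for 2 h. Residual virus was then removed and the cells were incubated with medium containing graded compound concentrations for 3 days at 37°C. Virus-induced cytopathogenicity was scored microscopically.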

Series [3] deals with Human alphaherpesvirus 1. The experiment in a line: Antiviral activity against acyclovir-resistant TK-defecient Herpes simplex virus 1 KOS infected in human HEL cells assessed as inhibition of virus-induced cytopathic effect after 3 days by microscopic method. It is filed as functional, organism-based. Conditions: Human alphaherpesvirus 1, KOS, 72 h.
The nature of series [4]: Selectivity index, ratio of MCC for HEL cells to EC50 for Herpes simplex virus 2 strain G infected in HEL cells. It is filed as toxicity, cell-based. Conditions: human, read-out: Selectivity Index. Put shortly:
as §1

Series [5] in a line: Selectivity index, ratio of MCC for HEL cells to EC50 for Herpes simplex virus 1 KOS infected in HEL cells. Type of series: toxicity, cell-based. Conditions: human, read-out: Selectivity Index. Put shortly: as §1
Series [6] in a line: Selectivity index, ratio of MCC for HEL cells to EC50 for Vaccinia virus infected in HEL cells. Type of series: toxicity, cell-based. Conditions: human, read-out: Selectivity Index. Summed up: as §1
The nature of series [7]: Cytotoxicity against HEL cells assessed as alteration in cell morphology after 3 days by microscopic method. It is filed as cell-based. Conditions: human. Summed up:
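HEL cells were seeded at 5 x 10^3 cells/well and exposed to graded compound concentrations, up to 100 μM, in parallel with the antiviral assay. Cell morphology was examined by light microscopy. MCC is the minimum concentration causing a microscopically detectable alteration of normal cell morphology.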

Series [8] in a line: Selectivity index, ratio of MCC for HEL cells to EC50 for Human coronavirus 229E infected in HEL cells. Type of series: toxicity, cell-based. Conditions: read-out: Selectivity Index. Summed up:
as §1

In another series the test system is Human coronavirus 229E. The experiment in a line: Antiviral activity against Human coronavirus 229E infected in HEL cells assessed as reduction in virus-induced pathogenicity after 3 days by microscopic method. It is filed as functional, organism-based. Conditions: 72 h.
The subject of a further series is Human alphaherpesvirus 2. In words: Antiviral activity against Human herpesvirus 2 strain G infected in human HEL cells assessed as inhibition of virus-induced cytopathic effect after 3 days by microscopic method. It is filed as functional, organism-based. Conditions: Human alphaherpesvirus 2, strain G, 72 h.
The nature of series [9]: Selectivity index, ratio of MCC for HEL cells to EC50 for Human adenovirus 2 infected in HEL cells. Type of series: toxicity, cell-based. Conditions: read-out: Selectivity Index. Put shortly: as §1

Molecules are shown by their SMILES.

This passage reports selectivity ratio, EC50 and MCC results from ChEMBL document CHEMBL4265975, “Synthesis, biological evaluation and molecular modeling of a novel series of fused 1,2,3-triazoles as potential anti-coronavirus agents” (Bioorg Med Chem Lett, 2018).

One may read the EC50 as the midpoint of the concentration-response curve.

As for `COc1ccc(CCn2nnc3c2CCN(c2ccc(C(F)(F)F)cc2)C3)cc1`, the selectivity ratio in series [1], in [4], in series [5], in series [6], in [8] and in [9] was over 8 in each case. The EC50 with Human alphaherpesvirus 1 [2] is over 100 µM; with Vaccinia virus it was over 100 µM; in the series with Human adenovirus 2 it was over 100 µM; in the series with Human alphaherpesvirus 1 [3], over 100 µM; in the series on Human coronavirus 229E it was 8.9 µM; in the series on Human alphaherpesvirus 2, over 100 µM. In addition, the MCC at 72 h in [7] is over 100 µM.
Consider `Fc1ccc(N2CCc3c(nnn3CC(c3ccccc3)c3ccccc3)C2)cc1`, for which the selectivity ratio in [1], in series [4], in [5], in series [6], in [8] and in series [9] was over 8 each time. For the same compound, the EC50 in the series on Human alphaherpesvirus 1 [2], in the series on Vaccinia virus, with Human adenovirus 2, in the series on Human alphaherpesvirus 1 [3], in the series with Human coronavirus 229E and in the series on Human alphaherpesvirus 2 was over 100 µM each time. In series [7], the MCC at 72 h was at least 100 µM.
For the compound `COc1cccc(CCn2nnc3c2CCN(c2ccc(C(F)(F)F)cc2)C3)c1`, the selectivity ratio in [1], in [4], in series [5], in series [6], in series [8] and in series [9] was over 8 throughout. Besides, the EC50 in the series on Human alphaherpesvirus 1 [2] was over 100 µM; with Vaccinia virus, over 100 µM; in the series on Human adenovirus 2, 16 µM; with Human alphaherpesvirus 1 [3] it was over 100 µM; with Human coronavirus 229E, over 100 µM; in the series on Human alphaherpesvirus 2 it was over 100 µM. In addition, the MCC at 72 h in series [7] is over 100 µM.
Turning to `CCCCCCn1nnc2c1CCN(c1ccccc1)C2`, the selectivity ratio in series [1], in series [4], in series [5], in [6], in series [8] and in series [9] was over 8 throughout. Besides, the EC50 in the series with Human alphaherpesvirus 1 [2], with Vaccinia virus, in the series on Human adenovirus 2, in the series on Human alphaherpesvirus 1 [3], with Human coronavirus 229E and in the series with Human alphaherpesvirus 2 was over 100 µM each time. Also, in series [7], the MCC at 72 h was over 100 µM.
